Measured values as given in ChEMBL document CHEMBL1145132, “N-hydroxy-3-phenyl-2-propenamides as novel inhibitors of human histone deacetylase with in vivo antitumor activity: discovery of (2E)-N-hydroxy-3-[4-[[(2-hydroxyethyl)[2-(1H-indol-3-yl)ethyl]amino]methyl]phenyl]-2-propenamide (NVP-LAQ824)” (J Med Chem, 2003).
Several values for one entry are separate records, joined by “and”; a condition that tells them apart may be missing. Equal values may be shown once.

Legend:
NCI-H1299 = test: Inhibitory activity against H1299 human lung carcinoma cell growth; assay type: functional, cell-based
HCT-116 = test: Inhibitory activity against HCT116 human colon cell growth; assay type: functional, cell-based
Histone deacetylase = test: Inhibitory activity against histone deacetylase (HDAC) enzyme obtained from H1299 human lung carcinoma cell lysates
Mus musculus [1] = test: Compound was tested for efficacy in athymic mice bearing HCT116 subcutaneous tumor xenografts at a dose of 45 mg/kg and change in the body weight of the mouse was evaluated; assay type: functional
Mus musculus [2] = test: Compound was tested for maximum tolerated dose (MTD) that resulted in no deaths when administered intravenously for five days; assay type: functional
Outline: (§1)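 Athymic mice, four per group, dosed iv once daily for five consecutive days, up to a maximum of 200 mg/kg/day. Compound given as the lactate salt in 10% DMSO in 5% dextrose/water (final DMSO 10%). MTD taken as the highest dose that caused no deaths.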

Mus musculus [3] = test: Ratio of the change in tumor volume of treated animals to the change in tumor volume of control animals at a dose of 45 mg/kg; assay type: functional
Outline: (§2)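 HCT116 sc xenografts (≈10⁶ cells) in female athymic nude mice, eight per group, treated from ≈100 mm³ tumors with iv lactate salt in 10% DMSO/D5W qd 5×/week for 10 or 15 doses. Tumors measured weekly; % T/C = change in treated tumor volume over change in vehicle-control tumor volume; one-tailed Student's t-test.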

Mus musculus [4] = test: Compound was tested in vivo for efficacy in athymic mice bearing HCT116 subcutaneous tumor xenografts at a dose of 50 mg/kg and change in the body weight of the mouse was evaluated; assay type: functional; details: route intravenous
Outline: (§3)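 Female outbred athymic nu/nu mice, ≈10⁶ HCT116 cells injected sc in right axillary region under anesthesia; treatment began when tumors ≈100 mm³ (day 13 post-implant), groups of eight balanced on tumor volume. Compound given iv as lactate salt in 10% DMSO/D5W, qd 5×/week for 15 doses. Individual body weights recorded once weekly; % change from start reported.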

Mus musculus [5] = test: Compound was tested in vivo for maximum tolerated dose (MTD) that resulted in no deaths when administered intravenously for five days; assay type: functional; outline: as §1
Mus musculus [6] = test: Ratio of the change in tumor volume of treated animals to the change in tumor volume of control animals at a dose of 50 mg/kg; assay type: functional; outline: as §2
Mus musculus [7] = test: Compound was tested in vivo for efficacy in athymic mice bearing HCT116 subcutaneous tumor xenografts at a dose of 25 mg/kg and change in the body weight of the mouse was evaluated; assay type: functional
Mus musculus [8] = test: Ratio of the change in tumor volume of treated animals to the change in tumor volume of control animals at a dose of 25 mg/kg; assay type: functional; outline: as §2
Mus musculus [9] = test: Compound was tested in vivo for efficacy in athymic mice bearing HCT116 subcutaneous tumor xenografts at a dose of 100 mg/kg and change in the body weight of the mouse was evaluated; assay type: functional; details: route intravenous; outline: as §3
Mus musculus [10] = test: Compound was tested in vivo for efficacy in athymic mice bearing HCT116 subcutaneous tumor xenografts at a dose of 10 mg/kg and change in the body weight of the mouse was evaluated; assay type: functional; details: route intravenous; outline: as §3
Mus musculus [11] = test: Ratio of the change in tumor volume of treated animals to the change in tumor volume of control animals at a dose of 10 mg/kg; assay type: functional; outline: as §2
Mus musculus [12] = test: Ratio of the change in tumor volume of treated animals to the change in tumor volume of control animals at a dose of 100 mg/kg; assay type: functional; outline: as §2
Mus musculus [13] = test: Compound was tested in vivo for efficacy in athymic mice bearing HCT116 subcutaneous tumor xenografts at a dose of 30 mg/kg and change in the body weight of the mouse was evaluated; assay type: functional; outline: as §3
Mus musculus [14] = test: Ratio of the change in tumor volume of treated animals to the change in tumor volume of control animals at a dose of 30 mg/kg; assay type: functional; outline: as §2
Mus musculus [15] = test: Compound was tested for efficacy in athymic mice bearing HCT116 subcutaneous tumor xenografts at a dose of 50 mg/kg and change in the body weight of the mouse was evaluated; assay type: functional; outline: as §3
Mus musculus [16] = test: Ratio of number of deaths of mice to the number of mice tested was determined at a dose of 10 mg/kg; dead/total = 0 / 8; assay type: functional
Outline: (§4)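 Female outbred athymic nu/nu mice, eight per group, carrying subcutaneous right-axillary HCT116 (≈10⁶ cells) or A549 (≈10⁷ cells) xenografts, started treatment at ≈100 mm³ tumour volume. Drug given as lactate salt in 10% DMSO/D5W, iv qd 5×/week for 15 doses. Body weights and tumours recorded weekly; deaths counted per group as dead/total.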

Mus musculus [17] = test: Ratio of number of deaths of mice to the number of mice tested was determined at a dose of 50 mg/kg; dead/total = 0 / 8; assay type: functional; outline: as §4
Mus musculus [18] = test: Ratio of number of deaths of mice to the number of mice tested was determined at a dose of 100 mg/kg; dead/total = 0 / 8; assay type: functional; outline: as §4
Mus musculus [19] = test: Compound was tested in vivo for efficacy in athymic mice bearing HCT116 subcutaneous tumor xenografts at a dose of 20 mg/kg and change in the body weight of the mouse was evaluated; assay type: functional; outline: as §3
Mus musculus [20] = test: Ratio of the change in tumor volume of treated animals to the change in tumor volume of control animals at a dose of 20 mg/kg; assay type: functional; outline: as §2
Mus musculus [21] = test: Compound was tested for efficacy in athymic mice bearing HCT116 subcutaneous tumor xenografts at a dose of 75 mg/kg and change in the body weight of the mouse was evaluated; assay type: functional
Mus musculus [22] = test: Ratio of the change in tumor volume of treated animals to the change in tumor volume of control animals at a dose of 75 mg/kg; assay type: functional; outline: as §2
Mus musculus [23] = test: Compound was tested for efficacy in athymic mice bearing HCT116 subcutaneous tumor xenografts at a dose of 10 mg/kg and change in the body weight of the mouse was evaluated; assay type: functional; outline: as §3

SMILES | IC50 (NCI-H1299) [nM] | IC50 (HCT-116) [nM] | IC50 (Histone deacetylase) [nM] | also measured
O=C(/C=C/c1ccc(CN[C@@H](CO)Cc2c[nH]c3ccccc23)cc1)NO | 750 | 40 | 40 | –
O=C(/C=C/c1ccc(CN(CCc2c[nH]c3ccccc23)Cc2ccccc2)cc1)NO | 2060 | 120 | 85 | –
O=C(/C=C/c1ccc(CN(CCOC(=O)NCc2ccoc2)CCc2c[nH]c3ccccc23)cc1)NO | 180 | 15 | 370 | –
O=C(/C=C/c1ccc(CNCCc2cc3ccccc3[nH]2)cc1)NO | 540 | 40 | 46 | –
O=C(/C=C/c1ccc(CN2CCC(c3c[nH]c4ccccc34)CC2)cc1)NO | 900 | 110 | 53 | –
Nc1ccccc1NC(=O)c1ccc(CNC(=O)OCc2ccccc2)cc1 | 6820 | 670 | > 10000 | –
O=C(/C=C/c1ccc(CNCCCc2ccccc2)cc1)NO | 800 | 50 | 150 | Body weight change (Mus musculus [1]): -3.1%; MTD (Mus musculus [2]): 45 mg/kg; T/C (Mus musculus [3]): 86%
O=C(/C=C/c1ccc(CNCc2cc3ccccc3[nH]2)cc1)NO | 940 | 50 | 51 | –
O=C(/C=C/c1ccc(CN(CCO)CCc2cnc3ccccc3c2)cc1)NO | 530 | 40 | 24 | Body weight change (Mus musculus [4]): 3.1%; MTD (Mus musculus [5]): 50 mg/kg; T/C (Mus musculus [6]): 78%
Cc1nc2ccccc2n1CCNCc1ccc(/C=C/C(=O)NO)cc1 | 2750 | 200 | 38 | –
O=C(/C=C/c1ccc(CNCCc2ccc3c(c2)OCO3)cc1)NO | 500 | 50 | 30 | –
O=C(/C=C/c1ccc(CN(CCCc2ccccc2)Cc2ccccn2)cc1)NO | 2740 | 740 | 278 | –
CC(Cc1c[nH]c2ccccc12)NCc1ccc(/C=C/C(=O)NO)cc1 (stereo not drawn) | 410 | 20 | 24 | –
O=C(/C=C/c1ccc(CNCCCc2c[nH]c3ccccc23)cc1)NO | 1000 | 100 | 53 | –
O=C(/C=C/c1ccc(CNCCCCc2c[nH]c3ccccc23)cc1)NO | 480 | 30 | 37 | –
CC(NCCc1c[nH]c2ccccc12)c1ccc(/C=C/C(=O)NO)cc1 (stereo not drawn) | 480 | 15 | 23 | –
O=C(/C=C/c1ccc(CN(CCc2c[nH]c3ccccc23)C2CCCCC2)cc1)NO | 40 | 17 | 20 | –
CC(C)N(CCc1c[nH]c2ccccc12)Cc1ccc(/C=C/C(=O)NO)cc1 | 30 | – | – | Body weight change (Mus musculus [7]): -4.1%; MTD (Mus musculus [5]): 25 mg/kg; T/C (Mus musculus [8]): 29%

SMILES | IC50 (NCI-H1299) [nM] | IC50 (HCT-116) [nM] | IC50 (Histone deacetylase) [nM] | also measured
O=C(/C=C/c1ccc(CNCCc2c[nH]c3ccccc23)cc1)NO | 400 | – | – | Body weight change (Mus musculus [9]): -9.4%; Body weight change (Mus musculus [7]): -7%; Body weight change (Mus musculus [4]): -7.3%; Body weight change (Mus musculus [10]): -10.2%; MTD (Mus musculus [5]): 100 mg/kg; T/C (Mus musculus [11]): 56%; T/C (Mus musculus [12]): 17%; T/C (Mus musculus [8]): 40%; T/C (Mus musculus [6]): 13%
O=C(/C=C/c1ccc(CN2CCc3c([nH]c4ccccc34)C2)cc1)NO | 2900 | 430 | 118 | –
O=C(/C=C/c1ccc(CNCCc2cnc3ccccc3c2)cc1)NO | 500 | 40 | 67 | Body weight change (Mus musculus [13]): -5.4%; MTD (Mus musculus [5]): 30 mg/kg; T/C (Mus musculus [14]): 77%
O=C(/C=C/c1ccc(CNCCc2c[nH]c3ccc(OCc4ccccc4)cc23)cc1)NO | 65 | 40 | – | Body weight change (Mus musculus [15]): -3%; MTD (Mus musculus [2]): 50 mg/kg; T/C (Mus musculus [6]): 45%
COc1ccc2[nH]cc(CCNCc3ccc(/C=C/C(=O)NO)cc3)c2c1 | 580 | 30 | 14 | Body weight change (Mus musculus [9]; 100 mg/kg): 7.4% and 12%; Body weight change (Mus musculus [7]): -5.5%; Body weight change (Mus musculus [4]): -8.1%; Body weight change (Mus musculus [10]): -4.6%; MTD (Mus musculus [5]): 100 mg/kg; Ratio (Mus musculus [16]): 0; Ratio (Mus musculus [17]): 0; Ratio (Mus musculus [18]): 0; T/C (Mus musculus [11]): 64%; T/C (Mus musculus [12]; 100 mg/kg): 9% and 22%; T/C (Mus musculus [8]): 38%; T/C (Mus musculus [6]): 24%
O=C(/C=C/c1ccc(CNCCc2cn(CC3CC3)c3ccccc23)cc1)NO | 250 | 30 | 84 | Body weight change (Mus musculus [19]): -0.9%; MTD (Mus musculus [5]): 20 mg/kg; T/C (Mus musculus [20]): 81%
O=C(/C=C/c1ccc(CNCCOc2ccccc2)cc1)NO | 1530 | 160 | 69 | –
O=C(/C=C/c1ccc(CN(CCc2c[nH]c3ccccc23)C(CO)CO)cc1)NO | 2500 | 160 | 52 | –
Cn1cc(CCNCc2ccc(/C=C/C(=O)NO)cc2)c2ccccc21 | 170 | 10 | 23 | Body weight change (Mus musculus [21]): -3.2%; T/C (Mus musculus [22]): 15%; MTD (Mus musculus [2]): 75 mg/kg
COc1ccccc1NCCNCc1ccc(/C=C/C(=O)NO)cc1 | 2160 | 170 | 111 | –
O=C(/C=C/c1ccc(CNCCCn2c3ccccc3c3ccccc32)cc1)NO | 1100 | 160 | 79 | –
O=C(/C=C/c1ccc(CN[C@H](CO)Cc2c[nH]c3ccccc23)cc1)NO | 810 | 50 | 27 | –
O=C(/C=C/c1ccc(CNCc2c[nH]c3ccccc23)cc1)NO | 2200 | 160 | 59 | –
O=C(/C=C/c1ccc(CNCCc2c[nH]c3ccc(F)cc23)cc1)NO | 310 | 30 | 14 | Body weight change (Mus musculus [9]; 100 mg/kg): 6.7% and 7.5%; Body weight change (Mus musculus [7]): -6.6%; Body weight change (Mus musculus [4]): -1.7%; Body weight change (Mus musculus [10]): -6.4%; MTD (Mus musculus [5]): 100 mg/kg; Ratio (Mus musculus [16]): 0; Ratio (Mus musculus [17]): 0; Ratio (Mus musculus [18]): 0; T/C (Mus musculus [11]): 40%; T/C (Mus musculus [12]; 100 mg/kg): 16% and 8%; T/C (Mus musculus [8]): 19%; T/C (Mus musculus [6]): 13%
O=C(/C=C/c1ccc(CNCCn2c3ccccc3c3ccccc32)cc1)NO | 100 | 10 | 66 | Body weight change (Mus musculus [23]): -3.7%; MTD (Mus musculus [2]): 10 mg/kg; T/C (Mus musculus [11]): 85%
O=C(/C=C/c1ccc(CNCCc2coc3ccccc23)cc1)NO | 180 | 30 | 16 | Body weight change (Mus musculus [4]): 0.5%; MTD (Mus musculus [5]): 50 mg/kg; T/C (Mus musculus [6]): 49%
O=C(/C=C/c1ccc(NCCCc2c[nH]c3ccccc23)cc1)NO | 820 | 480 | 262 | –
O=C(/C=C/c1ccc(CN(CCCc2ccccc2)Cc2cccnc2)cc1)NO | 1700 | 420 | 164 | –
